ChEMBL document CHEMBL4732273, “In Silico Targeting of the Long Noncoding RNA MALAT1” (ACS Med Chem Lett, 2021)
Calls of active or inactive are those of the source. No cut-off for these calls is given here.

Columns and labels:
[1] = Binding affinity to biotinylated-MALAT1 RNA (unknown origin) at 200 uM measured after 140 secs by Surface plasmon resonance analysis; conditions: time 140.0 sec
Summary of the method: (§1)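 The RNA was 3′-biotinylated by ligating pCp-biotin with T4 RNA ligase 1 after dephosphorylation, then immobilized on the SPR chip at 300 RU. Compounds were injected as 50 μL at 200 μM at a 20 μL/min flow rate, followed by 60 s of dissociation. Biotinylated tRNA was immobilized and run the same way as the negative-control surface.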

tRNA = assay: Binding affinity to biotinylated-tRNA (unknown origin) at 200 uM measured after 120 secs by Surface plasmon resonance analysis; assay type: nucleic-acid assay; conditions: time 120.0 sec; summary of the method: as §1
[2] = Binding affinity to biotinylated-MALAT1 RNA (unknown origin) by Surface plasmon resonance analysis
Summary of the method: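 Surface plasmon resonance on MALAT1 RNA that was 3′-biotinylated by pCp-biotin ligation with T4 RNA ligase 1 and immobilized at 300 RU. Compound was flowed at 20 μL/min with 60 s of dissociation. A biotinylated tRNA surface served as the negative control. The dissociation constant was derived from the SPR sensorgram analysis.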

Activity [1]	Activity (tRNA)	Kd [2]	SMILES
Active	inactive	–	c1ccc2sc(C3CCCN(Cc4cc5n(n4)CCCNC5)C3)nc2c1 (stereo unspecified)
Active	Active	–	COc1ncccc1CN1CCN(c2ccc(C(N)=O)cc2)CC1
Active	Active	–	NCC1Cc2cccc(-c3cc4c(cc3C(N)=O)OCO4)c2O1 (stereo unspecified)
Active	Active	–	Cc1ccc(NC(=O)NCC2CCCN(C3CCN(C)CC3)C2)cc1 (stereo unspecified)
Active	–	–	O=C(c1cc(=O)[nH]c2cc(F)ccc12)N1CCCC(N2CCCC2)C1 (stereo unspecified)
Active	Active	–	CCN1CCCC1CNC(=O)CCC1CCN(Cc2cc3ccccc3s2)CC1 (stereo unspecified)
Active	inactive	400 µM	NS(=O)(=O)c1ccc(CNC2CCC3(CCNCC3)CC2)cc1
Active	inactive	–	CN1CCC(O)(Cn2cnc3ccc(F)cc3c2=O)CC1
